Screens deposited in PubChem BioAssay by several laboratories.
RBBP9 inh: inhibitors of human serine hydrolase RBBP9; recombinant RBBP9, FP-Rh probe fluorescence polarization; 220,000 tested, 0.2% active; O75884; inhibition, % at 7.94 µM;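 active = inhibition above the campaign mean of all tested compounds plus 3 SD, cut at about 14% in these data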
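Test system: recombinant human RBBP9. Quantity: 2.5 µM RBBP9 dispensing solution, before mixing. Detection: FP readout at 525/598 nm. Reagent: Serine-hydrolase probe FP-Rh, 375 nM pre-mixing. Measure: % inhibition. Control set: DMSO-treated enzyme wells and wells lacking RBBP9. Buffer or medium: Tris-NaCl-Pluronic buffer, pH 8.0. Times: preincubation 30 min plus labeling 45 min at 25 °C.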
14-3-3 Bad PPI: disrupts binding of bovine 14-3-3 zeta to phospho-Bad peptide; P63103; TR-FRET 14-3-3zeta/Dy647-pBad peptide displacement, 1 h; inhibition, % at 21.7 µM; 220,000 tested, 0.71% active; AID 781;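 active = inhibition above about 70%, limit read from the data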
eIF4E 4G PPI: inhibitors of eIF4E and eIF4G interaction in translation initiation | TR-FRET eIF4E-eIF4GI(517-606) binding, 2 h | inhibition, % at 21.7 µM | 220,000 tested, 0.37% active | AID 782;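 active = inhibition above about 30%, limit read from the data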
Target sequence (P63073 whole entry, looked up): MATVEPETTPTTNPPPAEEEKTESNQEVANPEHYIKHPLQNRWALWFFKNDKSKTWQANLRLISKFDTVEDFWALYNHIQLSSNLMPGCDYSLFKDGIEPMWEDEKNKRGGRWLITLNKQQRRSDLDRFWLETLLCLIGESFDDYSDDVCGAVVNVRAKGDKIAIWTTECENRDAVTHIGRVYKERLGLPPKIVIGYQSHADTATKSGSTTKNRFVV
Target sequence (Q04637 whole entry, looked up): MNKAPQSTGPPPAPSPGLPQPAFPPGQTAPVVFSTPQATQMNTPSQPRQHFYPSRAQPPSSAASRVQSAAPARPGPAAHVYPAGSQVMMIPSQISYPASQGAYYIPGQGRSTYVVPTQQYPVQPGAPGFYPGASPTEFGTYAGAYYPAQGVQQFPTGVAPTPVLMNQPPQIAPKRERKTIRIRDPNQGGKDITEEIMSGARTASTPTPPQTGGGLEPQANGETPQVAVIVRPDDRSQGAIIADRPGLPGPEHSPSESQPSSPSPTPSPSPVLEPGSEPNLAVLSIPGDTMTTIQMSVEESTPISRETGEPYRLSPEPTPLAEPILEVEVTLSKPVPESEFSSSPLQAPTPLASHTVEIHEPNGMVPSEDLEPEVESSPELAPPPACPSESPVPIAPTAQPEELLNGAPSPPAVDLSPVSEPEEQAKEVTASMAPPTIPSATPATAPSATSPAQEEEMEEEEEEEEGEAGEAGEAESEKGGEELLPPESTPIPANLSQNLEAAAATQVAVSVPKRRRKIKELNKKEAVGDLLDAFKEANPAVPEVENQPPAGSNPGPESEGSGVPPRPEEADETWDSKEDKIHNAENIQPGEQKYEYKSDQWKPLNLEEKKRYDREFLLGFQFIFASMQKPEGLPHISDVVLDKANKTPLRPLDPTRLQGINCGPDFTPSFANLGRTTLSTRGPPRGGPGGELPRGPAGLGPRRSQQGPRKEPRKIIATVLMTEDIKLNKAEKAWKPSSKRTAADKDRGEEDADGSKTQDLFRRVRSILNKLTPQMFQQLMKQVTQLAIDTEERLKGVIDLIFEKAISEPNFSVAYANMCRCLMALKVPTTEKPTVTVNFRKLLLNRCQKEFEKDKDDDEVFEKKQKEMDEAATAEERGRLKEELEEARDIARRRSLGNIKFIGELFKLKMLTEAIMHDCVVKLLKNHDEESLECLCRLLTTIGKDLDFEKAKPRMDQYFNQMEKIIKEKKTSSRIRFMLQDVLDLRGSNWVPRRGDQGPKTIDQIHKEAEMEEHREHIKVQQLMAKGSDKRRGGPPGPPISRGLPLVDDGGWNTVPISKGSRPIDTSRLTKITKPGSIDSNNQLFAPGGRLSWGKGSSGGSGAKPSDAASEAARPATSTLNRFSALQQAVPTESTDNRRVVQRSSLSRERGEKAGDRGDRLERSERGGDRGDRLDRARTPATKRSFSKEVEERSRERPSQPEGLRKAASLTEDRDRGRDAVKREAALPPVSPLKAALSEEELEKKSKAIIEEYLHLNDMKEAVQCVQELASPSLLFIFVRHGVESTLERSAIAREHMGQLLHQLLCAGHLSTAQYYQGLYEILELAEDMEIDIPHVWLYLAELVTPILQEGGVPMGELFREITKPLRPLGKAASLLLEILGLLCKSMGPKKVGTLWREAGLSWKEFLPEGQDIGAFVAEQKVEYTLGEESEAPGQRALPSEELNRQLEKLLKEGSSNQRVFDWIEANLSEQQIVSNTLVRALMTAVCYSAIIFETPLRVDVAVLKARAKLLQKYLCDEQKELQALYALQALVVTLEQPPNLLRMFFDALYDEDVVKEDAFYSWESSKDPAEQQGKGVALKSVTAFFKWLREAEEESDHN
EBV gp42 inh: EBV gp42 inhibition. Fluorescence polarization binding assay, mP read-out. 220,000 tested, 0.42% active. AID 1085. inhibition, % (tested at 21.74 µM). Q1HVG2
PKD1 inh: inhibitors of human PKD1 kinase | 200,000 tested, 0.056% active | Q15139 | AID 797 | inhibition, % (concentration not given with the values) | PKD1 kinase fluorescence polarization assay
Numbers stand for hits; 0 = inactive; - = no result given; [ ] = dose if it differs, or a comment. In the library only some 1.6% were active in any assay of this set; here they are far more common. Cut-off read from the data, not from the text of the source, unless noted: active = inhibition above about 50%; inactive = the rest.

SMILES	RBBP9 inh	14-3-3 Bad PPI	eIF4E 4G PPI	EBV gp42 inh	PKD1 inh
COC(=O)c1c(NC(=O)C2C3CCC(C3)C2C(=O)O)sc2c1CCCCC2 (stereo unspecified)	0	0	0	0	79
COC(=O)Cn1c2ccc(OC)cc2c2nc3ccccc3nc21	0	0	0	0	0
S=C1NC[C@H](Cc2ccccc2)N1CCCCC1CCCCC1	0	0	0	0	0
COc1ccc2cc(C(N)=O)/c(=N/NC(=O)c3ccco3)oc2c1	0	0	0	0	0
O=C(CCN1C(=O)COc2ccccc21)NCc1ccco1	0	0	0	53	0
COc1ccccc1Nc1n[nH]c(=S)s1	0	0	0	0	0
COc1c(Cl)cc(-c2noc(C)c2C(=O)NC(C)C)cc1Cl	0	0	42	0	0
COC(=O)c1ccccc1NC(=O)COC(=O)c1ccc(C)c(NC(=O)c2ccco2)c1	0	89[fluorescence artefact?]	86[fluorescence artefact?]	0	0
OC1(c2ccccc2)CN(c2ccccc2)C2=[N+]1CCS2 (stereo unspecified)	0	0	0	0	0
COc1cc(C2C(C#N)=C(N)OC3=C2C(=O)CC(C)(C)C3)c([N+](=O)[O-])cc1OC (stereo unspecified)	0	0	0	86	0
CCCCNC(=O)C(Sc1ccccc1)c1ccccc1 (stereo unspecified)	0	0	0	0	0
O=[N+]([O-])c1cc(/C=N\Nc2nccs2)ccc1O	0	75[fluorescence artefact?]	49[fluorescence artefact?]	93	0
CCOC(=O)c1cc2n(c1/N=C/N(C)C)-c1ccccc1C2=O	0	0	0	151.4	0
O=C1Nc2ccc(F)cc2C12Nc1ccccc1-c1nnc(SCc3ccccc3)nc1O2 (stereo unspecified)	0	0	0	0	0
Cc1ccc(S(=O)(=O)/N=C2/C=C(Sc3ncn[nH]3)C(=O)c3ccccc32)c(C)c1	0	0	0	0	0
Cc1ccc(-c2nnn(CC(=O)N(c3cnc4ccccc4c3)C(C(=O)NC3CCCC3)c3ccncc3)n2)o1 (stereo unspecified)	0	0	0	0	0
CCN1CCN(Cc2c(O)c(Cl)cc3c(C)cc(=O)oc23)CC1	0	0	0	0	0
CC(=O)Nc1ccc(S(=O)(=O)NCCSc2ccccn2)cc1	0	0	47[fluorescence artefact?]	0	0
O=C(NCCCN1CCOCC1)c1ccccc1	0	81	0	0	0
CC(C)CC(c1nnnn1CCc1ccccc1)N1CCN(C(=O)c2ccco2)CC1 (stereo unspecified)	0	0	0	0	0
Cn1c(CC(=O)Nc2ccc(Cl)c(Cl)c2)nnc1SCC(=O)N1CCN(c2ccccc2)CC1	0	0	0	0	0
Cc1ccc(-c2cc(-c3ccc(Cl)cc3)c(C#N)c(N)n2)o1	0	0	72[fluorescence artefact?]	0	0
CS/C(=C/[N+](=O)[O-])Nc1cccc2c1C(C)CC2(C)C (stereo unspecified)	0	0	0	0	0
Cc1occc1-c1nnc(SCC(=O)c2c[nH]c3ccccc23)n1C	0	0	0	144	0
Cc1sc2ncn(CC(=O)NCc3ccco3)c(=O)c2c1-c1ccc(F)cc1	0	0	0	0	0
SMILES	RBBP9 inh	14-3-3 Bad PPI	eIF4E 4G PPI	EBV gp42 inh	PKD1 inh
O=C1CC(=O)N(Cc2ccco2)C(=O)N1	0	0	31.3	0	0
CN=c1scc(C)n1/N=C/c1ccc(O)cc1	0	0	0	0	0
COc1ccc(C([O-])=Nc2ccc[n+](-c3nc4ccccc4nc3NS(=O)(=O)c3ccccc3)c2)cc1	0	0	0	0	-
COc1cccc(/C=N/NC(=O)c2ccc3nc[nH]c3c2)c1O	0	0	0	0	-
OCCCc1nc2n(n1)C(c1cccs1)C=C(c1ccccc1)N2 (stereo unspecified)	0	0	0	142	0
O=S(=O)(Oc1ccccc1N1CCCCC1)c1ccccc1	0	0	0	0	-
CCOc1ccccc1N/C(=C(/C(Cl)=C(Cl)Cl)[N+](=O)[O-])n1cncn1	0	74	0	0	0
O=C(NCc1ccccc1)c1ccc(Cl)cc1	0	0	0	0	-
CCOC(=O)C1CCCN(C(=O)CSCc2ccccc2)C1 (stereo unspecified)	0	84	0	0	0
Cn1cc(C(=O)CCl)c2ccccc21	0	0	0	0	0
O=C(O)c1cccc(S(=O)(=O)Nc2ccccc2-c2ccccc2)c1	0	0	0	0	0
COc1ccc(/C=C2\SC(c3ccc(C)cc3)=NC2=O)cc1OC	0	0	0	52.9	0
Cc1ccc(C[n+]2cccc(-c3ccccc3)c2)c(C)c1	0	0	0	0	0
CC(=O)OC(C(=O)NCc1ccco1)c1ccncc1 (stereo unspecified)	0	0	0	0	0
